Screening data: PubChem BioAssay, several laboratories
Yeast lifespan up – compounds extending yeast replicative lifespan, primary screen, S. cerevisiae, OD615 | S. cerevisiae growth with nicotinamide; deaD strain in restrictive glucose medium | inhibition of the nicotinamide effect, % at 10 µM | 130,000 compounds, 0.68% hits;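 active means inhibition above a set limit, placed 3 SD over the median of all compounds, cut at about 26% in these data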;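 further: 0% = nicotinamide-treated wells and 100% = cells grown without nicotinamide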
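Material: Modified budding yeast, DeaD strain | Medium: Restrictive glucose medium | Probe or stimulus: 1.5 mM nicotinamide | Dosing: Single dose 10 µM compound, 0.25% DMSO | Times: 48 h at 30 °C | Technique: OD615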
BB579 growth dn – growth inhibitors of yeast BB579 in restrictive medium, primary screen, yeast lifespan-shortening project, S. cerevisiae; OD615, 48 h; inhibition, % at 10 µM; 140,000 compounds, 0.51% hits;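 active means inhibition above a set limit, 3 SD over the mean compound inhibition, cut at about 44% in these data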
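test system = yeast BB579 (DeaD) | buffer or medium = restrictive CSMM-D medium | doses = single compound dose of 10 µM, 0.25% DMSO final | times = 4 h preincubation and 48 h exposure at 30 °C | technique = culture absorbance at 615 nm | benchmarks = amphotericin B 10 µg/mL, positive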
HMGR II inh – inhibitors of E. faecalis class II HMGR, primary screen, biochemical, Enterococcus faecalis; HMG-CoA reductase (Enterococcus faecalis, mvaE); purified E. faecalis HMGR, NADPH absorbance 340 nm kinetic; inhibition, % at 10 µM; 190,000 compounds, 0.41% hits; AID 1066, 2008;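 active means inhibition above a set limit, the median over all tested compounds plus 3 SD, cut at about 9.5% in these data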;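 further: enzyme runs in reverse so mevalonate oxidation gives rising NADPH absorbance; 0% = complete reaction with DMSO and 100% = background rate lacking mevalonate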
Insulin prom inh – inhibitors of insulin promoter-driven GFP, primary screen, imaging, TRM-6 cells, eGFP reporter, cell count; reporter expression induced with tamoxifen; inhibition, % at 2 µM; AID 1273, 2008; 130,000 compounds, 0.9% hits;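 active means inhibition above the mean plus 3 SD, with well images judged a real hit on visual review, cut at about 60% in these data, passing the limit was not always enough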
RAM inhibit – inhibitors of the yeast RAM network, primary screen, dse1pr::URA3 reporter, 5-FOA selection | S. cerevisiae dse1pr::URA3 reporter, 5-FOA growth OD615, 2 d; analog-sensitive cbk1-as2 kinase mutant strain | inhibition, % at 50 µM | 190,000 compounds, 1.8% hits;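 active means inhibition above a set limit, 3 SD over mean compound inhibition, cut at about 8.4% in these data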;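 further: 0% = DMSO-only wells with no growth and 100% = 10 µM 1-NA-PP1 full growth; inhibition rescues growth on 5-FOA so higher OD means more RAM inhibition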
* = called active by the depositor; . = no result given. Shown are actives, neighbours in structure and some others; about 3.7% of the full set was active somewhere.

SMILES	Yeast lifespan up	BB579 growth dn	HMGR II inh	Insulin prom inh	RAM inhibit
CN1C(=O)NC(=O)/C(=C\C=C\c2ccccc2[N+](=O)[O-])C1=O	.	.	3	.	-1
c1ccc(Cn2ccnc2)cc1	9	-16	-12	43	0
CN(C(=O)Oc1ccc(C(=O)c2ccc(Cl)cc2)cc1)c1ccccc1	5	-25	0	-3	8.4*
OC(c1cccc(Cl)c1)(c1cccc(Cl)c1)C1CN2CCC1CC2 (stereo not given)	.	.	0	.	0
NS(=O)(=O)c1ccc(N=Cc2c(O)n(C3CCCCC3)c(=O)n(C3CCCCC3)c2=O)cc1	33*	-49	-1	.	0
CC[C@]12C=CCN3CCC4(c5cc(Br)c(OC)cc5N(C)C4[C@@](O)(C(=O)OC)[C@@H]1OC(C)=O)C32 (stereo not given in full)	.	.	2	14	2
CN1/C(=C\C=C\C2=[N+](C)c3ccc4ccccc4c3C2(C)C)C(C)(C)c2ccccc21	-23	87*	5	-151	-1
NP(=O)(Oc1ccc(Cl)cc1)Oc1ccc(Cl)cc1	.	.	-1	.	4
CCC1(c2ccccc2)C(=O)N(COC)C(=O)N(COC)C1=O	-6	-57	2	-26	2
O=C(C1CC(=O)N(C2CCCCCCC2)C1)N1CCC2(CC1)OCCO2 (stereo not given)	-6	-22	1	74*	1
CCCC1COC(Cn2cncn2)(c2ccc(Cl)cc2Cl)O1 (stereo not given)	-23	94*	-1	19	-1
CCCCn1c(=O)c(C(=O)NCc2ccncc2)c(O)c2ccccc21	-11	46*	-3	-24	0
COc1ccc(OC)c(NP(=O)(Oc2ccc(Cl)cc2)Oc2ccc(Cl)cc2)c1	3	-28	-5	0	11*
O=C(Nc1ccc(OC(=O)N2CCCCC2)cc1)N1CCOCC1	.	.	-3	31	0
COc1cc(C(=S)N2CCOCC2)cc(OC)c1OC(=O)Cc1ccccc1	.	.	4	.	-1
COc1cccc(C2CC3C(=O)C=CC2N3Cc2ccccc2)c1 (stereo not given)	59*	-38	-8	3	1
Cc1ccc(/C=C2\C(=O)NC(=O)N(CCc3ccc(F)cc3)C2=O)o1	39*	-37	-1	26	7
CCC(C)N1C(=O)/C(=C\c2cc3c4c(c2)CCCN4CCC3)C(=O)NC1=S (stereo not given)	30*	-36	-2	11	3
O=C(C1CCC(=O)N1C1CCCC1)N1CCC2(CC1)OCCO2 (stereo not given)	-18	-25	-1	20	-1
O=C1CC(c2ccccc2)CC(O)=C1C=NCCN1CCN(C(=O)Cc2ccccc2)CC1 (stereo not given)	82*	-60	2	-33	0
O=c1[nH]c(=S)n(-c2ccccc2)c(O)c1/C=N/N1CCOCC1	4	-2	-1	.	1
O=C(CNC1CCCC1)Nc1ccc(N2CCCCCC2)cc1	.	.	-7	.	1
O=C(Oc1c(Cl)cc(Cl)c2ccccc12)N1CCCCC1	-7	-31	-3	-107	10*
C/C(=N\N1CCN(C)CC1)c1c(O)[nH]c(=O)[nH]c1=O	13	-30	-1	.	1
COc1ccc(NP(=O)(Oc2ccc(Cl)cc2)Oc2ccc(Cl)cc2)cc1OC	3	-27	-5	30	9.5*
SMILES	Yeast lifespan up	BB579 growth dn	HMGR II inh	Insulin prom inh	RAM inhibit
CC1(C)C[C@H]2C=C(C=O)[C@]3(C=O)C[C@]3(C)[C@H]2C1	-12	100*	-9	-277	-2
NC(=O)c1cn(C2OC(CO)C(O)C2O)c2ncnc(N)c12 (stereo not given)	-1	-30	-6	64*	1
CCC(=O)c1c(O)n(C2CCCCCC2)c(=O)[nH]c1=O	-10	89*	-2	-18	-2
CN(C)c1cccc2c(C#N)ccc(N(C)C)c12	.	.	1	87*	2
Cn1cc(C(=O)Cc2ccccc2)c2ccccc21	-5	-15	-3	17	1
CCCC/C(=N\O)c1c[nH]c2ccccc12	-18	4	-10	18	-1
COC(=O)C(O)(c1ccc(NC(=S)NC(=O)c2ccccc2)cc1)C(F)(F)F (stereo not given)	-4	-53	-1	.	0
CCCCn1c(=O)c(C(=O)NCc2ccco2)c(O)c2ccccc21	.	.	-2	9	7
O=C1c2cccc3cccc(c23)C(=O)N1/N=C/c1c(O)n(-c2ccccc2)c(=O)[nH]c1=O	.	.	2	-5	2
O=C(NCCO)c1nsnc1NCCCl	.	.	-1	37	0
CC(ON1CC1(C(F)(F)F)C(F)(F)F)(C(N)=O)C(N)=O (stereo not given)	5	-39	3	12	2
Cc1ccc(N2C(=O)NC(=O)/C(=C\C=C\c3ccco3)C2=O)cc1C	29*	-28	1	-26	4
COc1ccc(C(=O)CN2CCOCC2)cc1F	-4	10	0	82*	2
O=P(O)(Oc1ccccc1)OC(c1ccccc1)C(F)(F)F (stereo not given)	.	.	-2	.	1
COc1ccc(NP(=O)(Oc2ccccc2OC)Oc2ccccc2OC)cc1	5	-33	5	-57	3
O=C1c2ccccc2C(=O)N1Cc1nc2ccccc2c(=O)n1-c1ccc(Br)cn1	77*	-44	-2	33	6
Cc1cccc(CN(C)C)c1OC(=O)N(C)C	29*	19	0	.	1
Clc1ccc(CSC(Cn2ccnc2)c2ccc(Cl)cc2Cl)cc1 (stereo not given)	-9	98*	11*	-62	-2
O=C1c2ccccc2C(=O)N1Cc1nc2ccccc2c(=O)n1-c1cccnc1	-11	-10	-8	-37	1
CCOP(=O)(OCC)C1(O)C(=O)Nc2ccc(Br)cc21 (stereo not given)	2	1	-1	12	1
O=P(NC(c1ccccc1)c1ccccc1)(Oc1ccccc1)Oc1ccccc1	7	-25	-1	-33	9.3*
O=C1NC(=O)N(Cc2ccccc2)C(=O)/C1=C\C=C\c1ccco1	.	.	-2	.	6
[N-]=[N+]=NCc1cn2cccnc2n1	.	.	1	-20	0
O=C1/C(=C/c2cccc([N+](=O)[O-])c2)N2CCC1CC2	36*	-37	-1	.	1
Clc1ccc(COC(Cn2ccnc2)c2ccc(Cl)cc2Cl)cc1 (stereo not given)	-9	97*	6	-45	-1
COc1cccc(CCNCc2ccc(SC)cc2)c1	5	0	-10	.	0
CC/C(=N\N1CCN(C)CC1)c1c(O)[nH]c(=O)[nH]c1=O	6	-4	-6	39	0
Cc1ccc(OCC(=O)N2CCN(C3CCC(c4ccccc4)CC3)CC2)cc1 (stereo not given)	.	.	-5	.	1
